Assay outcomes as filed in PubChem BioAssay.
Rows were chosen to be rich in hits. Some 1.5% of all compounds tested hit in one or more screens of this group.
Cardio protect: cardioprotection against H2O2-induced cell death, primary screen, uHTS, H9c2 cells, ATPLite luminescence | H9c2 cardiomyocytes, H2O2 injury protection, 2 h | protection from H2O2 cell death, % at 20 µM | 360,000 compounds, 0.63% hits;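 active means compounds giving at least 50% protection of heart cells from peroxide-induced death in the single-dose screen, raw or plate-pattern-corrected value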;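 further: 0% = DMSO wells with peroxide and 100% = DMSO wells without peroxide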
TbMetRS inhib: T. brucei MetRS inhibitors, primary screen, biochemical, luminescence; methionyl-tRNA synthetase (Trypanosoma brucei brucei); purified T. brucei MetRS, ATP depletion, Kinase-Glo luminescence; inhibition, % at 11.9 µM; 360,000 compounds, 0.4% hits; AID 624268, 2012;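 active means inhibition above a per-plate cutoff of the control wells' mean inhibition plus 3 SD, cut at about 5.5% in these data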;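 further: 0% = DMSO wells median and 100% = median of wells with control inhibitor compound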
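Dosing: 11.9 µM single point; system: parasite MetRS enzyme; technique: luminescence of leftover ATP; times: 15 min enzyme-compound preincubation, 2 h reaction, 10 min detection, 25 °C; replicates: each compound tested once; read-out basis: percent inhibition relative to median high and low control wells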
PKA-R1A activ: activators of PKA-R1A holoenzyme, primary screen, biochemical, fluorescence polarization, Cy5-IP20, bovine R1A, mouse PKAc; cAMP-dependent protein kinase type I-alpha regulatory subunit (Bos taurus) + …; PKA-R1A dissociation; scaled: DMSO 0%, 113 µM cGMP 100%; activation, % at 11.4 µM; 340,000 compounds, 0.083% hits; AID 504707, 2011;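 active means percent activation above the mean of all tested compounds plus 3 SD, cut at about 19% in these data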;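 further: higher means more PKAc released from R1A so a rise in polarization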
Rin1-Abl PPI inh: inhibitors of Rin1-Abl protein binding, primary screen, biochemical, TR-FRET. Tyrosine-protein kinase ABL1 (Homo sapiens) + Ras and Rab interactor 1 (Homo sapiens), …. 360,000 compounds, 0.4% hits. inhibition, % at 7.35 µM; in the data active means inhibition above about 5%, passing the limit was not always enough
PKA-R2B act: activators of PKA-R2B holoenzyme, primary screen, biochemical, fluorescence polarization, Cy5-IP20, human | PKA-R2B holoenzyme dissociation; R2B truncated from residue 108, S112A mutant; 0% DMSO only, 100% 113 µM cGMP | activation, % at 11.4 µM | cAMP-dependent protein kinase catalytic subunit beta (Homo sapiens) + cAMP-dependent … | AID 504700, 2011 | 340,000 compounds, 0.079% hits;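 active means activation above a cutoff set at the mean over all compounds plus 3 SD, cut at about 18% in these data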;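 further: higher means more holoenzyme dissociation and a rise in polarization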
Target sequence (P31323 whole entry, looked up, other chains not shown, the tested form may be a part): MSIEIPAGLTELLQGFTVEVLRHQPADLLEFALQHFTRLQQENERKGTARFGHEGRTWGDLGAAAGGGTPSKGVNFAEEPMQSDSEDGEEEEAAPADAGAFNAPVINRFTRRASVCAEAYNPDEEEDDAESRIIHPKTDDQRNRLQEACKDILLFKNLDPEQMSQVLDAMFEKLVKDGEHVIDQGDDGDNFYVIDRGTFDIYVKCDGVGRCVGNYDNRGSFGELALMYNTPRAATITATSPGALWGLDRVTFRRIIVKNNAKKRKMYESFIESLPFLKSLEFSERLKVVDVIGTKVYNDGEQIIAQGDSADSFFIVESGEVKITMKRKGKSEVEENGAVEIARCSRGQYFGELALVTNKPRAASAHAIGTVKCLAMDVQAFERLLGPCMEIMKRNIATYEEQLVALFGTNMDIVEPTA
TbMetRS confirm: T. brucei MetRS inhibitors, confirmation, biochemical, luminescence | shares compounds with TbMetRS inhib | T. brucei MetRS enzyme, luminescence (ATP depletion) | inhibition, % at 11.9 µM | 1,400 compounds, 93% hits | AID 624412, 2012; in the data active means inhibition above about 7%
Jurkat tox: Jurkat T cell cytotoxicity, cytotoxicity control for T. brucei MetRS inhibitor project, luminescence, high throughput | shares compounds with TbMetRS inhib | Jurkat cells viability, ATP luminescence | inhibition, % at 8.3 µM | 1,400 compounds, 12% hits | AID 624413, 2012; in the data active means inhibition above about 15%;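 further: 0% = vehicle and 100% = reference inhibitor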
TbMetRS FP orth: T. brucei MetRS inhibitors, orthogonal assay for T. brucei MetRS inhibitor project, biochemical, fluorescence polarization; 1,400 compounds, 44% hits; shares compounds with TbMetRS inhib; purified T. brucei MetRS; inhibition, % at 11.9 µM; in the data active means inhibition above about 17%;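 further: 0% = vehicle wells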
Numbers without * were called inactive; nt = no result shown.

SMILES	Cardio protect	TbMetRS inhib	PKA-R1A activ	Rin1-Abl PPI inh	PKA-R2B act	TbMetRS confirm	Jurkat tox	TbMetRS FP orth
COCCNC(=O)C1(C)CCCN(C(=O)c2ccc(F)c(Cl)c2)C1 (stereo unspecified)	5	-1	nt	-2	nt	nt	nt	nt
CCN(CC(=O)Nc1c(F)cccc1F)C(=O)CCCc1nc2ccccc2c(=O)[nH]1	26	0	-2	1	-1	nt	nt	nt
Nc1nnc(CC(=O)N/N=C/c2ccc(-c3cccc(C(=O)O)c3)o2)s1	0	0	-19	-5	4	nt	nt	nt
Clc1ccc(CN2C3=NCCN3c3ccccc32)cc1Cl	-6	7.4*	-3	-5	-13	12*	16*	1
C[C@H](O)[C@@H]1CN2CCc3c([nH]c4ccccc34)[C@@H]2C[C@@H]1N(C)Cc1cc(Cl)cc(Cl)c1	-7	34*	-5	-6	0	71*	0	37*
Cc1ccc2nc(SC(C)C(=O)Nc3cccc([N+](=O)[O-])c3)[nH]c2c1 (stereo unspecified)	-10	38*	-4	2	-8	64*	3	37*
CS(=O)(=O)Cc1nc2ccccc2n1CC(=O)Nc1cccc(S(=O)(=O)N2CCCC2)c1	4	10*	-1	0	4	33*	0	10
N#Cc1nc(COc2ccc(Br)cc2)oc1NCCCn1ccnc1	0	30*	-6	0	-8	53*	7	31*
Cc1ccc(CNC(=O)COC(=O)CCCOc2ccc(Cl)cc2Cl)cc1	2	0	-9	0	-5	nt	nt	nt
Cc1[nH]c2ccccc2c1C(=O)C(=O)N1CCN(c2ccccc2F)CC1	-4	7.2*	4	-2	6	20*	-5	6
Nc1nc(N)c(-c2cccc(C(F)(F)F)c2)c(Cc2cccc(C(F)(F)F)c2)n1	-15	16*	3	5	-11	60*	-6	34*
Cc1ccc(S(=O)(=O)Nc2cc3c4c(c2)CCN4C(=O)CC3)cc1	0	0	-5	3	-7	nt	nt	nt
C/C(=N\Nc1nc2ccccc2[nH]1)c1ccc2c(c1)OCO2	-9	7.3*	-2	0	0	8.8*	0	18*
CCOC(=O)[C@]12CCCC=C1N(CCc1ccc(OC)c(OC)c1)C(=O)[C@H](CC(=O)NCc1ccc(C)o1)C2	nt	0	nt	nt	nt	nt	nt	nt
COc1ccc(CCN2C(=O)c3cccc4cccc(c34)C2=O)cc1OC	6	0	-20	-1	-6	nt	nt	nt
O=C(CSc1nnc2c(n1)[nH]c1ccc(F)cc12)NCc1ccc(F)cc1	2	17*	-1	0	-2	71*	5	49*
COc1ccc(CCNC(=O)c2ccc(-c3ccc([N+](=O)[O-])cc3Cl)o2)cc1OC	-6	5.7*	-1	-1	3	8.7*	32*	19*
COC(=O)C[C@@H]1C=C[C@H](NC(=O)Nc2cc(F)ccc2F)[C@@H](CO)O1	nt	-1	nt	nt	nt	nt	nt	nt
COc1ccc(C(=O)N(C)[C@H]2C[C@H]3c4[nH]c5ccccc5c4CCN3C(=O)[C@H]2CO)cc1	-2	44*	3	3	-2	62*	-4	26*
O=c1[nH]c(/C=C/c2cccc3ccccc23)nc2ccccc12	8	0	11	-8	-3	nt	nt	nt
O=C(CN1CCN(Cc2ccc3c(c2)OCO3)CC1)NCC(F)(F)F	-4	0	3	0	0	nt	nt	nt
NS(=O)(=O)c1ccc(CCNC(=O)CCCn2c(=O)[nH]c3ccc(Br)cc3c2=O)cc1	4	14*	-2	1	-15	22*	-7	13
CCOC(=O)N(C)[C@H]1C[C@H]2c3[nH]c4ccccc4c3CCN2C[C@H]1[C@H](C)O	3	0	nt	0	nt	nt	nt	nt
COC(=O)N1CCC2CC1c1c(Cl)cccc12 (stereo unspecified)	5	-1	nt	0	nt	nt	nt	nt
COc1ccc(COC(=O)CCNC(=O)c2ccc(Cl)cc2)cc1	-2	7.0*	9	0	-4	28*	-4	14
SMILES	Cardio protect	TbMetRS inhib	PKA-R1A activ	Rin1-Abl PPI inh	PKA-R2B act	TbMetRS confirm	Jurkat tox	TbMetRS FP orth
N#CCCCn1c(=O)oc2ccccc21	1	0	6	-3	0	nt	nt	nt
C=CCc1cccc(/C=N/n2cnnc2)c1O	1	-1	15	-2	7	nt	nt	nt
CCOC(=O)c1c(-c2ccc(C)o2)csc1NC(=O)CSc1nnc(C)s1	-7	0	-10	9	0	nt	nt	nt
Cc1ccc(Nc2nnc(SCC(=O)Nc3ccc(S(=O)(=O)N4CCOCC4)cc3)s2)cc1	-7	8.5*	-4	-2	3	15*	5	14
Cc1ccc(CNC(=O)CSc2nnc3c(n2)[nH]c2ccccc23)cc1	2	16*	-1	-2	6	69*	4	45*
O=C(CSc1nnc(Nc2ccccc2)s1)Nc1ccc(S(=O)(=O)N2CCOCC2)cc1	-16	13*	-2	-1	8	29*	12	19*
Cc1nc2ccccc2c2oc(C(=O)N3CCC(C)CC3)cc12	6	-1	-9	0	1	nt	nt	nt
COc1ccc2nc(NC(=O)CSc3n[nH]c(N)n3)sc2c1	-16	-1	0	0	2	nt	nt	nt
CCN(CC)c1ccc(/C=C(\C#N)C(N)=O)cc1	-8	0	-21	-9	-5	nt	nt	nt
Cc1cc(C)nc(NC(=O)c2c(-c3c(Cl)cccc3Cl)noc2C)n1	10	-1	-1	-2	-13	nt	nt	nt
Cc1ccccc1OCCCC(=O)Nc1ccc(Br)cc1	-10	6.4*	-11	0	-11	8.2*	20*	10
COc1cc(NC(C)=O)c2ncccc2c1[N+](=O)[O-]	0	12*	1	-5	3	23*	-6	3
